The values below come from ChEMBL document CHEMBL1124913, “Aqua[1-(2,6-dichloro-4-hydroxyphenyl)-2- phenylethylenediamine](sulfato)platinum-(II) complexes with variable substituents in the 2-phenyl ring. 1. Synthesis and antitumor and estrogenic properties” (J Med Chem, 1990).

Assay [1] concerns P388. The experiment in a line: In vivo antitumor effect on P388 Leukemia in CDF1 mice, median survival time in days at 5 umol/kg. Type of assay: functional, organism-based. The settings on record: Mus musculus. The procedure, abridged: (§1)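 P388 leukemia was passaged in female DBA/2 mice. Female CDF1 mice (18–22 g) received 1×10^6 cells ip in PBS on day 0. Groups of six (ten for solvent control) were dosed ip with aqueous solutions on days 1, 5 and 9. Median survival time = X + Y/2, with X and Y the first days reaching N/2 and N/2 + 1 deaths. %T/C = treated/control median survival ×100.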

In assay [2] the test system is P388. The assay is described as follows: In vivo antitumor effect on P388 Leukemia in CDF1 mice at 5 umol/kg intraperitoneal dose. The settings on record: Mus musculus. It is filed as functional, organism-based. The procedure, abridged: as §1
The subject of assay [3] is Mus musculus. The assay is described as follows: Ratio of median survival time of tested group to control group at 5 umol/kg. Type of assay: functional, organism-based. The procedure, abridged: as §1
The subject of assay [4] is Mus musculus. The experiment in a line: Ratio of median survival time of tested group to that of control group of animals was reported at a concentration of 10 uM/Kg. It is filed as functional, organism-based. The method, boiled down: as §1
For assay [5], the system named is Mus musculus. The experiment in a line: Ratio of median survival time of tested group to that of control group of animals was reported at a concentration of 40 uM/Kg. Type of assay: functional, organism-based. The method, boiled down: as §1
The subject of assay [6] is P388. The experiment in a line: In vivo for antitumor effect on P388 Leukemia of the CDF1 and median survival time of the animals in days was reported at a concentration of 10 uM/Kg. It is filed as functional, organism-based. The settings on record: Mus musculus. The method, boiled down:
as §1

The target in assay [7] is T1, Estrogen receptor (Mus musculus) (UniProt O08537+P19785). The assay is described as follows: (§2) Administered subcutaneously on three consecutive days at a dose of 10 uM /Kg. Type of assay: functional. The method, boiled down:
(§3)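 Immature female NMRI mice, 19 days old, in groups of six. Compounds were dissolved in water and given as 0.1 mL sc on days 1, 2 and 3; controls got vehicle and standards got estrone 0.4 μg. Animals were killed 24 h after the last dose. Uteri were fixed in Bouin solution, dried at 100 °C for 18 h and weighed. E = [uterine dry weight (mg)/body weight (g)]100, and estrogenic effect = (E_T − E_V)/(E_S − E_V)100.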

The test system of assay [8] is P388. The experiment in a line: In vivo for antitumor effect on P388 Leukemia of the CDF1 and median survival time of the animals in days was reported at a concentration of 20 uM/Kg. Type of assay: functional, organism-based. The settings on record: Mus musculus. The procedure, abridged:
as §1

Assay [9] concerns the target T1, Estrogen receptor (Mus musculus). The experiment in a line: Administered subcutaneously on three consecutive days at a dose of 1000 uM /Kg. It is filed as functional. The procedure, abridged: as §3
For assay [10] the target is unchanged. The assay is described as follows: (§4) Administered subcutaneously on three consecutive days at a dose of 100 uM /Kg. Type of assay: functional. The method, boiled down:
as §3

Assay [11] has as its system P388. The experiment in a line: In vivo for antitumor effect on P388 Leukemia of the CDF1 and median survival time of the animals in days was reported at a concentration of 40 uM/Kg. It is filed as functional, organism-based. The following applies: Mus musculus. The method, boiled down:
as §1

For assay [12], the system named is Mus musculus. The assay is described as follows: Ratio of median survival time of tested group to that of control group of animals was reported at a concentration of 20 uM/Kg. It is filed as functional, organism-based. The procedure, abridged: as §1
Assay [13] relates to P388. The experiment in a line: In vivo for antitumor effect on P388 Leukemia of the CDF1 mouse at dose 40 uM/kg administered intraperitoneally. Type of assay: functional, organism-based. The procedure, abridged: as §1
For assay [14], the target named is T1, Estrogen receptor (Mus musculus). The assay is described as §2. Type of assay: functional. The method, boiled down:
as §3
This is another data set of the same source.

Assay [15] deals with P388. The experiment in a line: In vivo for antitumor effect on P388 Leukemia of the CDF1 mouse at dose 20 uM/kg administered intraperitoneally. It is filed as functional, organism-based. The procedure, abridged: as §1
Assay [16] has as its target T1, Estrogen receptor (Mus musculus). The experiment in a line: Estrogenic effect on subcutaneous 100 uM/kg dose for 3 days. It is filed as functional. The method, boiled down:
as §3

Assay [17] shares this target. The assay is described as follows: Administered subcutaneously on three consecutive days at a dose of 1000 uM /Kg. Type of assay: functional. The procedure, abridged:
as §3

Assay [18] shares this target. The experiment in a line: Estrogenic effect on subcutaneous 1000 umol/kg dose for 3 days. It is filed as functional. The method, boiled down: as §3
The target is the same in assay [19]. The assay is described as follows: Estrogenic effect on subcutaneous 10 uM/kg dose for 3 days. It is filed as functional. The procedure, abridged: as §3
The target is the same in assay [20]. Described as §4. It is filed as functional. The procedure, abridged: as §3
The source holds these as a separate data set.

For assay [21], the system named is P388. The assay is described as follows: In vivo antitumor effect on P388 Leukemia in CDF1 mice, median survival time in days at 10 uM/kg. It is filed as functional, organism-based. The following applies: Mus musculus. The procedure, abridged:
as §1

Assay [22] has as its system P388. The experiment in a line: In vivo for antitumor effect on P388 Leukemia of the CDF1 mouse at dose 10 uM/kg administered intraperitoneally. It is filed as functional, organism-based. The method, boiled down:
as §1

Assay [23] concerns P388. The assay is described as follows: In vivo for antitumor effect on P388 Leukemia of the CDF1, and median survival time of the animals in days was reported at a concentration of 40 uM/Kg. It is filed as functional, organism-based. The settings on record: Mus musculus. The method, boiled down: as §1
The test system of assay [24] is P388. The assay is described as follows: In vivo antitumor effect on P388 Leukemia in CDF1 mice, median survival time in days at 20 umol/kg. The following applies: Mus musculus. It is filed as functional, organism-based. The procedure, abridged:
as §1

As usually defined, the T/C is the result in the treated group divided by that in the control group, in per cent.

Where “and” joins values, the source holds several entries; their conditions need not be identical. Identical values can stand only once.

On to CISPLATIN, for which the MST in the assay on P388 [1] amounted to 19. The substance also had a T-C with P388 [2] of -3.8 g. In the assay on Mus musculus [3], the T/C was 238%.
For the substance “Aqua [threo-1-(-2-fluoro-4-hydroxyhenyl)-2-(2,6-dichloro-4-hydroxyphenyl) ethylenediamine](sulfato) platinum (II)”, the T/C in the assay with Mus musculus [4] was 155% and 133%; in the assay with Mus musculus [5] it was 172% and 155%; in the assay with Mus musculus [12], 166% and 155%. Further, the MST was 14 and 12 in the assay on P388 [6]; 15 and 14 in the assay on P388 [8]; 15.5 and 14 with P388 [11]. Besides, the Estrogenic effect is 9 and 11 in [7]; 20 and 52 in assay [9]; 11 and 13 in assay [10]; 1% and 0% in [14]. The T-C in the assay with P388 [13] was -3.8 g and -2.4 g; with P388 [15], -2.2 g and -1.2 g.
Consider “Aqua[threo-1-(-2-chloro-4-hydroxyhenyl)-2-(2,6-dichloro-4-hydroxyphenyl) ethylenediamine](sulfato) platinum (II)(threo-9-Ptso4)”, for which the Estrogenic effect in assay [16] is 14%; in assay [17], 117%; in assay [18], 35%; in [19], 10%; in [20] it was 141%; in [7], 9 and 11. In addition, the Estrogenic effect in assay [9] was 86 and 91; in assay [10], 21 and 22; in assay [14], 39%. Further, the T/C in the assay with Mus musculus [5] is 161% and 155%; in the assay on Mus musculus [12], 155% and 144%. In addition, the MST in the assay with P388 [21] amounted to 14; in the assay on P388 [6] it was 11.5; in the assay on P388 [8], 13; in the assay on P388 [11], 14; in the assay with P388 [23] it was 14.5; in the assay on P388 [24], 14. Also, the T-C with P388 [22] was -1.8 g and -2.4 g; in the assay on P388 [13] it was -2.9 g and -1.9 g; with P388 [15] it was -1.8 g and -1.2 g.
In the case of “Aqua[erythro-1-(-3-hydroxyhenyl)-2-(2,6-dichloro-4-hydroxyphenyl) ethylenediamine](sulfato) platinum (II)(erythro-4-Ptso4)”, the Estrogenic effect is 0% in assay [17]; 0% in assay [20]; 19 and 32 in assay [9]; 0% in [14]. Besides, the T/C is 156% and 163% in the assay on Mus musculus [4]; 161% and 169% in the assay with Mus musculus [12]. In addition, the MST in the assay with P388 [21] was 13; in the assay on P388 [6], 14; in the assay with P388 [8], 14.5 and 13.5; in the assay on P388 [11], 15.5; with P388 [23], 8. Moreover, the T-C in the assay with P388 [22] is -0.9 g and -1.5 g; in the assay with P388 [13], -4.6 g and -2.6 g; with P388 [15] it was -1.7 g and -1.9 g.
